Assay results of several laboratories.
Lines come from different studies, so protocols differ.

CCc1nc(C(N)=O)c(Nc2ccc(N3CCC(N4CCN(C)CC4)CC3)c(OC)c2)nc1NC1CCOCC1
GI50 (MOLM-13; cell growth or viability; 72 h): 0.032 µM

C[C@@H]1COCCN1c1cc(C2([S@](C)(=N)=O)CC2)nc(-c2cc[nH]c3nccc2-3)n1
IC50 (CT26; cell growth or viability, ATP luminescence; 24 h): 27.6 µM

CCCCCCCCCCCCCCCCCCOc1ccccc1CC(=O)OCC[N+](CC)(CC)CC
inhibition (NCI-H23; cell growth or viability, SRB; 10 µM): 86.9%

COc1cccc2c1C(=O)c1c(O)c3c(c(O)c1C2=O)C[C@@](O)(C(=O)CO)C[C@@H]3O[C@H]1C[C@H](N)[C@H](O)[C@H](C)O1
viability (CHP-212; cell growth or viability, SRB; 0.3704 µM): 19.4%

N#CSCc1cc(=O)oc2cc(O)ccc12
GI50 (SW1573; cell growth or viability, SRB): 5.5 µM

CNC(=O)c1cc(Oc2ccc(NC(=O)Nc3ccc(Cl)c(C(F)(F)F)c3)cc2)ccn1
IC50 (Bel-7402; cell growth or viability, MTT; 48 h): 5.06 µM

O=C(N[C@@H](CSCc1ccc([N+](=O)[O-])cc1)C(=O)NO)c1ccccc1
IC50 (NCI-H1573; cell growth or viability, MTT; 48 h): 2.37 µM

CCCCCCCCCCCCCCCCCCOc1ccc(CC(=O)OCCC[N+](C)(C)C)cc1
inhibition (NCI-H23; cell growth or viability, SRB; 10 µM): 18.9%

COc1ccc2oc(-c3ccc4nc(N)oc4c3)c/c(=N\c3ccccc3NC(=O)CCN)c2c1
inhibition (MOLM-13; cell growth or viability, CCK-8; 1 µM): 61.4%

O=C(C[C@@H](C(F)F)n1ccc(F)n1)N1CCC(O)(Cn2cnc3c(cnn3-c3ccc(F)cc3)c2=O)CC1
viability (CHP-212; cell growth or viability, SRB; 82.3 nM): 47.2%

CCCCCCCCCCCCCCCCCCOc1ccccc1CC(=O)OCC[N+]1(C)CCOCC1
inhibition (NCI-H23; cell growth or viability, SRB; 10 µM): 33.5%

CC(=O)O[C@H]1C(=O)[C@@]2(C)[C@H]([C@H](OC(=O)c3ccccc3)[C@]3(O)C[C@H](OC(=O)[C@H](O)[C@@H](NC(=O)c4ccccc4)c4ccccc4)C(C)=C1C3(C)C)[C@]1(OC(C)=O)CO[C@@H]1C[C@@H]2O
viability (CHP-212; cell growth or viability, SRB; 10 µM): 5.97%

CCCCCCCCCCCCCCCCCCOCC(COP(=O)([O-])OCC[N+](C)(C)C)OC (stereo not shown)
inhibition (NCI-H23; cell growth or viability, SRB; 10 µM): 10.9%

C(=N\Nc1cc(N/N=C/c2cccc3cccnc23)nc(-c2ccccc2)n1)/c1cccc2cccnc12
IC50 (Bel-7402; cell growth or viability, MTT; 48 h): 11.1 µM

CC(C)C[C@H](NC(=O)[C@H](Cc1ccccc1)NC(=O)c1cnccn1)B(O)O
viability (CHP-212; cell growth or viability, SRB; 0.3704 µM): 88%

N[C@@H](CO)C(=O)Nc1ccccc1/N=c1\cc(-c2ccc3c(c2)OCO3)oc2ccccc12
inhibition (MOLM-13; cell growth or viability, CCK-8; 1 µM): 8.02%

CCCCCCCCCCCCCCCCCCOc1cccc(CC(=O)OCC[N+](C)(C)C)c1
inhibition (NCI-H23; cell growth or viability, SRB; 10 µM): 11%

NCCC(=O)Nc1ccccc1/N=c1\cc(-c2ccc3nc(N)oc3c2)oc2ccccc12
inhibition (MOLM-13; cell growth or viability, CCK-8; 1 µM): 60.4%

C#Cc1cccc(Nc2ncnc3cc(OCCOC)c(OCCOC)cc23)c1
IC50 (Bel-7402; cell growth or viability, MTT; 48 h): > 20 µM

CCNNC(=O)c1ccc(CN(CC(=O)NCc2ccccc2)C(=O)c2ccc(N(C)C)cc2)cc1
IC50 (A2780cisR; cell growth or viability, MTT; 72 h): 4.62 µM

COC(=O)[C@H]1[C@@H](O)[C@@]2(O)c3c(OC)cc(O[C@@H]4O[C@@H]([C@H](O)CO)CO[C@H]4OC)cc3O[C@@]2(c2ccc(OC)cc2)[C@@H]1c1ccccc1
IC50 (C6661; cell growth or viability, MTS; 48 h): 0.007 µM

CNCc1ccc(-c2cc(-c3nc(-c4ccc(S(=O)(=O)C(C)C)cc4)cnc3N)on2)cc1
IC50 (CT26; cell growth or viability, ATP luminescence; 24 h): 3.05 µM

C=C(C)[C@@H]1CC[C@]2(C)CC[C@]3(C)[C@H](CC[C@@H]4[C@@]5(C)CC[C@H](O)C(C)(C)[C@@H]5CC[C@]43C)[C@@H]12
inhibition (SIM-A9; NO release, inhibitor, Griess; 106.7 µM, LPS-stimulated): 1.81%

CCCCCCCCCCCCCCCCCCOc1ccc(CC(=O)OCC[N+](C)(C)C)cc1
inhibition (NCI-H23; cell growth or viability, SRB; 10 µM): 6.67%

COc1ccc2/c(=N/c3ccccc3NC(=O)[C@H](C)N)cc(-c3ccc4c(c3)OCCO4)oc2c1
inhibition (MOLM-13; cell growth or viability, CCK-8; 1 µM): 6.88%

CCCCCCCCCCCCCCCCCCOc1cccc(CC(=O)OCC[N+]2(C)CCCC2)c1
inhibition (NCI-H23; cell growth or viability, SRB; 10 µM): 24.6%

COCCC(=O)Nc1ccccc1/N=c1\cc(-c2ccc3c(c2)OCO3)oc2ccccc12
inhibition (MOLM-13; cell growth or viability, CCK-8; 1 µM): 6.03%

Cc1c(Cl)c(=O)oc2cc(OCCCCSC#N)ccc12
GI50 (SW1573; cell growth or viability, SRB): 5.8 µM

NCCC(=O)Nc1ccccc1/N=c1\cc(-c2ccc3nc(N)oc3c2)oc2cc(O)ccc12
inhibition (MOLM-13; cell growth or viability, CCK-8; 1 µM): 3.71%

CCCCCCCCCCCCCCCCCCOc1cccc(CC(=O)OCC[N+](CC)(CC)CC)c1
inhibition (NCI-H23; cell growth or viability, SRB; 10 µM): 64.3%

Nc1ccccc1/N=c1\cc(-c2ccc3c(c2)OCO3)oc2ccccc12
inhibition (MOLM-13; cell growth or viability, CCK-8; 1 µM): 5.39%

COc1ncnc(C2CC2)c1-c1ncc2cnn(Cc3ccc(-c4nc(C(F)(F)F)cn4C(C)C)cc3)c2n1
viability (CHP-212; cell growth or viability, SRB; 25 µM): 76.7%

NCCCCC(=O)Nc1ccccc1/N=c1\cc(-c2ccc3c(c2)OCO3)oc2ccccc12
inhibition (MOLM-13; cell growth or viability, CCK-8; 1 µM): -0.26%

C(=N\Nc1cc(N/N=C/c2ccc3ccccc3n2)ncn1)/c1ccc2ccccc2n1
IC50 (Bel-7402; cell growth or viability, MTT; 48 h): 34 µM
